Laboratory results reported in ChEMBL document CHEMBL1144236, “Synthesis of 1-arylpiperazyl-2-phenylcyclopropanes designed as antidopaminergic agents: cyclopropane-based conformationally restricted analogs of haloperidol” (Bioorg Med Chem, 2008).

Experiments:
[1] = Displacement of [3H]prazosin from adrenergic alpha1 receptor in ICR mouse brain homogenate; assay type: tissue-based
Procedure, shortened: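 Brain tissue was homogenized in 19 vol. of 50 mM Tris–HCl pH 7.5 and centrifuged at 40,000g for 15 min, then the pellet was washed once and resuspended in 24 vol. buffer. Homogenate (about 400 protein) was incubated with [3H]prazosin (0.05–1 nM) for 1 h at 20 °C. Binding was ended by rapid filtration, with filter-bound radioactivity counted by liquid scintillation.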

[2] = Displacement of [3H]YM-09151-2 from human dopamine D4.2 receptor in membrane suspensions by liquid scintillation counter
Homo sapiens = species: Homo sapiens; assay: Selectivity ratio of Ki for human dopamine D2S receptor to Ki for human dopamine D4.2 receptor
D(2) dopamine receptor = D(2) dopamine receptor (Homo sapiens, UniProt P14416); assay: Displacement of [3H]YM-09151-2 from human dopamine D2S receptor in membrane suspensions by liquid scintillation counter
D(2) dopamine receptor, sequence (P14416 whole entry): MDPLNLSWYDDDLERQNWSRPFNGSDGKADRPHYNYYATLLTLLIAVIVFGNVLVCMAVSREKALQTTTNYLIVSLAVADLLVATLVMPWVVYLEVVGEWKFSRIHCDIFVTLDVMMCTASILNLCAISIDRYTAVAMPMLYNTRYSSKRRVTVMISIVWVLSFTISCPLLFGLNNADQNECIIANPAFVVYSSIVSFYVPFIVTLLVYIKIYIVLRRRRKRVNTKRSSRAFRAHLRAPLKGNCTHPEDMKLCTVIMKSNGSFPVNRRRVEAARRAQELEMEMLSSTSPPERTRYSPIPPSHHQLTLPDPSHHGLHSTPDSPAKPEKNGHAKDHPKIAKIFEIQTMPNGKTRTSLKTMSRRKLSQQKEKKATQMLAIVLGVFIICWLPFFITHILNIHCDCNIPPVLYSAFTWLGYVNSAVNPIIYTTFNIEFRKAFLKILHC

Structure (SMILES)	Ki [1] [nM]	Ki [2] [nM]	Ratio Ki (Homo sapiens)	Ki (D(2) dopamine receptor) [nM]
Cc1ccc(N2CCN(C[C@H]3C[C@@H]3c3ccccc3)CC2)c(C)c1	432	130	–	–
Cc1ccc(N2CCN(C[C@@H]3C[C@@H]3c3ccccc3)CC2)c(C)c1	537	2050	–	–
Cc1ccc(N2CCN([C@@H](C)[C@H]3C[C@]3(C)c3ccccc3)CC2)c(C)c1	250	4190	> 2.4	> 10000
O=C(CCCN1CCC(O)(c2ccc(Cl)cc2)CC1)c1ccc(F)cc1 [HALOPERIDOL]	–	9.32	–	–
Cc1ccc(N2CCN(C[C@H]3C[C@]3(C)c3ccccc3)CC2)c(C)c1	906	236	> 42	> 10000
Cc1ccc(N2CCN(C[C@H]3C[C@H]3c3ccccc3)CC2)c(C)c1	521	897	–	–
Cc1ccc(N2CCN([C@H](C)[C@H]3C[C@]3(C)c3ccccc3)CC2)c(C)c1	401	4660	> 2.1	> 10000
